Measurements reported in paper PMC9290503 (British Journal of Clinical Pharmacology, 2021).

How the values were obtained:
[1] = Study 1003 SRD cohort plasma pharmacokinetics; type: in vivo, human; details: fasted
Outline: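 Healthy women received a single oral 120 mg dose, then 160 mg after a washout of at least 14 days (placebo-controlled). Plasma was sampled pre-dose and at 0.25–72 h. Free base was measured by validated UPLC–MS/MS after protein precipitation (calibration 0.5–1000 ng mL−1). Noncompartmental parameters used actual sampling times, with values below LLOQ set to zero.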

[2] = Safety and tolerability, Study 1001; type: in vivo, human
Outline: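 Double-blind, placebo-controlled single oral doses (5–60 mg) in healthy adults aged 18–55, given after at least 10 h fasting, with sentinel dosing in the first cohort. Monitored AEs, physical and neurological exams, vital signs, flagged clinical labs and 12-lead ECG. TEAEs counted from first dose to 30 days after. Semen analysis and serum FSH, LH, testosterone and inhibin B were taken at baseline and one or two spermatogenic cycles post-dose. Follow-up to day 60 (±2).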

[3] = Study 1003 MRD cohorts urine pharmacokinetics; type: in vivo, human; details: for Aet, mean (CV%) / CLR, mean (CV%) / fe,t, mean (CV%): urine, non‐Japanese
Outline: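 Urine was collected pre-dose and over 0–6, 6–12 and 12–24 h on Days 1 and 10 of once-daily oral dosing. Free base was measured by validated UPLC–MS/MS after protein precipitation (calibration 1–2000 ng mL−1; LLOQ 1 ng mL−1). Noncompartmental analysis used nominal intervals; values below LLOQ were treated as zero.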

human LSD1 = details: targets the catalytic FAD in the LSD1 active site; no reference given; cited from earlier work
[4] = Study 1003 CSF pharmacokinetics at steady state; type: in vivo, human; details: 60 mg q.d.
[5] = system: rodent models of neurodevelopmental disorder; details: two rodent models of neurodevelopmental disorder; ref [8]; cited from earlier work
[6] = system: mouse model of Kabuki syndrome; details: ref [7], cited from earlier work
[7] = Study 1001 single-rising-dose plasma pharmacokinetics; type: in vivo, human; details: for AUC0–24, mean (CV%) / AUC0–∞, mean (CV%) / t max, median (range) / t ½z, mean (CV%): plasma, Study 1001
[8] = after multiple dosing (20–160 mg)

Cl.O=C(NC1CCOCC1)c1csc([C@@H]2C[C@H]2NCC2CC2)c1 [TAK‐418]
AUC0–24, mean (CV%) ([1]; single oral dose 120 mg): 3737.2 (19.9) h*ng mL^−1
AUC0–∞, mean (CV%) ([1]; single oral dose 120 mg): 3828.3 (20.6) h*ng mL^−1
C max, mean (CV%) ([1]; single oral dose 120 mg): 727.8 (20.0) ng mL^−1
t max, median (range) ([1]; single oral dose 120 mg): 1.50 (1.00–1.50) h
t ½z, mean (CV%) ([1]; single oral dose 120 mg): 5.188 (9.9) h
AUC0–24, mean (CV%) ([1]; single oral dose 160 mg): 4350.0 (31.0) h*ng mL^−1
AUC0–∞, mean (CV%) ([1]; single oral dose 160 mg): 4466.8 (31.7) h*ng mL^−1
C max, mean (CV%) ([1]; single oral dose 160 mg): 796.3 (36.2) ng mL^−1
t max, median (range) ([1]; single oral dose 160 mg): 1.25 (1.00–2.00) h
t ½z, mean (CV%) ([1]; single oral dose 160 mg): 4.847 (14.1) h
semen parameters or serum hormone levels ([2]; 23 male participants): no clinically relevant changes
laboratory test results, vital signs or electrocardiogram readings ([2]; Study 1001): No clinically significant changes
nausea, most common TAK‐418‐related TEAE ([2]; Study 1001): reported in one participant administered TAK‐418 15 mg and another administered TAK‐418 40 mg
serious AEs, suicidal ideation/behaviour, deaths ([2]; Study 1001): no serious AEs (SAEs), suicidal ideation/behaviour or deaths were reported
testicular pain ([2]; one at 15 mg (unrelated), one at 40 mg (study‐drug related)): two men given TAK‐418 reported testicular pain
participants reporting TEAEs ([2]; single dose 5–60 mg while fasting, 13 participants): 43%
severity of TEAEs ([2]; single dose up to 60 mg): mild
upper respiratory tract infection (most common TEAE) ([2]; single dose, n = 3): 10%
renal clearance [3, 8]: 5.12 to 7.81 L/h
renal excretion [3, 8]: 15.45–20.06%
Aet, mean (CV%) ([3]; 20 mg q.d., Day 1): 2.858 (25.1) mg
CLR, mean (CV%) ([3]; 20 mg q.d., Day 1): 5.813 (16.4) L h^−1
fe,t, mean (CV%) ([3]; 20 mg q.d., Day 1): 14.283 (25.1) %
Aet, mean (CV%) ([3]; 20 mg q.d., Day 10): 3.090 (28.4) mg
CLR, mean (CV%) ([3]; 20 mg q.d., Day 10): 5.120 (38.2) L h^−1
fe,t, mean (CV%) ([3]; 20 mg q.d., Day 10): 15.453 (28.4) %
Aet, mean (CV%) ([3]; 60 mg q.d., Day 1): 11.423 (28.4) mg
CLR, mean (CV%) ([3]; 60 mg q.d., Day 1): 8.365 (41.5) L h^−1
fe,t, mean (CV%) ([3]; 60 mg q.d., Day 1): 19.050 (28.4) %
Aet, mean (CV%) ([3]; 60 mg q.d., Day 10): 11.087 (31.1) mg
CLR, mean (CV%) ([3]; 60 mg q.d., Day 10): 6.740 (25.1) L h^−1
fe,t, mean (CV%) ([3]; 60 mg q.d., Day 10): 18.475 (31.1) %
Aet, mean (CV%) ([3]; 160 mg q.d., Day 1): 28.500 (11.0) mg
CLR, mean (CV%) ([3]; 160 mg q.d., Day 1): 7.583 (4.9) L h^−1
fe,t, mean (CV%) ([3]; 160 mg q.d., Day 1): 17.800 (11.0) %
Aet, mean (CV%) ([3]; 160 mg q.d., Day 10): 32.067 (37.3) mg
CLR, mean (CV%) ([3]; 160 mg q.d., Day 10): 7.807 (32.7) L h^−1
fe,t, mean (CV%) ([3]; 160 mg q.d., Day 10): 20.060 (37.2) %
inhibition of LSD1 activity (human LSD1): irreversibly inhibits the activity of human LSD1
mean C max in CSF ([4]; Day 10, CV% 24.7): 85.20 ng mL^ −1
mean AUC0–24 in CSF ([4]; Day 10, CV% 26.5): 0.611 µg·h/mL
autism symptoms [5]: improved autism symptoms
visuospatial learning and memory defects ([6]; after 2 weeks of treatment, compared with vehicle control): visuospatial learning and memory defects were rescued
H3K4 histone modification defects ([6]; mouse model of Kabuki syndrome): rescued H3K4 histone modification defects
adult neurogenesis in the hippocampus ([6]; mouse model of Kabuki syndrome): dose‐dependently normalized adult neurogenesis in the hippocampus
t ½z ([7]; healthy volunteers, across both studies and doses): 3.13 to 5.36 h
AUC0–24, mean (CV%) ([7]; single oral dose 5 mg): 89.3 (41.1) h*ng mL^−1
AUC0–∞, mean (CV%) ([7]; single oral dose 5 mg): 92.2 (43.3) h*ng mL^−1
t max, median (range) ([7]; single oral dose 5 mg): 1.00 (0.98–1.02) h
t ½z, mean (CV%) ([7]; single oral dose 5 mg): 3.133 (14.8) h
AUC0–24, mean (CV%) ([7]; single oral dose 15 mg): 295.8 (21.5) h*ng mL^−1
AUC0–∞, mean (CV%) ([7]; single oral dose 15 mg): 302.2 (21.8) h*ng mL^−1
t max, median (range) ([7]; single oral dose 15 mg): 1.00 (1.00–2.00) h
t ½z, mean (CV%) ([7]; single oral dose 15 mg): 4.375 (9.0) h
AUC0–24, mean (CV%) ([7]; single oral dose 30 mg, fasted): 646.3 (7.9) h*ng mL^−1
AUC0–∞, mean (CV%) ([7]; single oral dose 30 mg, fasted): 661.3 (7.9) h*ng mL^−1
t max, median (range) ([7]; single oral dose 30 mg, fasted): 1.00 (0.50–1.00) h
t ½z, mean (CV%) ([7]; single oral dose 30 mg, fasted): 4.772 (11.0) h
AUC0–24, mean (CV%) ([7]; single oral dose 40 mg): 690.2 (24.0) h*ng mL^−1
AUC0–∞, mean (CV%) ([7]; single oral dose 40 mg): 700.0 (24.5) h*ng mL^−1
t max, median (range) ([7]; single oral dose 40 mg): 1.25 (1.00–1.52) h
t ½z, mean (CV%) ([7]; single oral dose 40 mg): 3.868 (12.7) h
AUC0–24, mean (CV%) ([7]; single oral dose 60 mg): 1553.5 (29.4) h*ng mL^−1
AUC0–∞, mean (CV%) ([7]; single oral dose 60 mg): 1584.3 (29.9) h*ng mL^−1
t max, median (range) ([7]; single oral dose 60 mg): 1.00 (1.00–1.00) h
t ½z, mean (CV%) ([7]; single oral dose 60 mg): 4.220 (14.9) h
